# According to ChEMBL document CHEMBL1255444, “In vitro antibacterial activities of JNJ-Q2, a new broad-spectrum fluoroquinolone” (Antimicrob Agents Chemother, 2010):
# Key:
# Streptococcus pneumoniae [1] = assay: Antibacterial activity against Streptococcus pneumoniae isolate OC6608 assessed as log reduction in bacterial growth at 4 times MIC measured at 24 hrs by time-kill assay; format: functional
# How it was run: (§1)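 Drug was diluted from 50× stocks made in water or acidified water. Samples were taken at 6 and 24 h and serially diluted onto TSA-5% sheep blood plates. Plates were incubated 20–24 h at 37°C in 5% CO2 before counting CFU. Log10 titer change is given relative to the starting inoculum.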
# Streptococcus pneumoniae [2] = assay: Antibacterial activity against Streptococcus pneumoniae isolate OC5462 by broth microdilution method; format: functional
# How it was run: (§2)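 CLSI M07-A7 broth microdilution MIC. Medium was cation-adjusted Mueller-Hinton broth. For S. pneumoniae it was Mueller-Hinton supplemented with 5% lysed horse blood. CLSI quality-control strains were included as appropriate.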
# Staphylococcus aureus [3] = assay: Antibacterial activity against methicillin-susceptible Staphylococcus aureus by broth microdilution method; format: functional
# Staphylococcus aureus [4] = assay: Antibacterial activity against methicillin-resistant Staphylococcus aureus isolate OC11150 harboring gyrA S84L and parC S80Y mutant gene by agar dilution method; format: functional
# How it was run: (§3)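 MICs for the resistance-selection studies were determined by CLSI agar dilution on Mueller-Hinton medium. For S. pneumoniae the medium was supplemented with 5% lysed horse blood. For MRSA fluctuation-assay strains an arithmetic agar dilution scheme was used for a more precise MIC.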
# Staphylococcus aureus [5] = assay: Antibacterial activity against methicillin-resistant Staphylococcus aureus isolate OC2838 by broth microdilution method; format: functional; how it was run: as §2
# Staphylococcus aureus [6] = assay: Antibacterial activity against methicillin-resistant Staphylococcus aureus isolate OC2838 assessed as log reduction in bacterial growth at 2 times MIC measured at 24 hrs by time-kill assay; format: functional
# How it was run: (§4)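 Overnight MRSA cultures were diluted into fresh cation-adjusted Mueller-Hinton broth to about 5 × 10^6 CFU/ml. […] Samples were plated serially diluted on trypticase soy agar, and CFU were counted after 20-24 h at 37°C. Value is the log10 decrease at 24 h from the starting inoculum; detection limit 100 CFU.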
# Staphylococcus aureus [7] = assay: Antibacterial activity against methicillin-resistant Staphylococcus aureus isolate OC8530 harboring gyrA S84L and parC I143V mutant gene assessed as log reduction in bacterial growth at 2 times MIC measured at 24 hrs by time-kill assay; format: functional
# How it was run: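 Time-kill in cation-adjusted Mueller-Hinton broth. […] Samples were taken up to 24 h, serially diluted onto TSA and counted after 20–24 h at 37°C. Result is log10 decrease at 24 h from the starting inoculum; detection limit 100 CFU.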
# Streptococcus pneumoniae [8] = assay: Antibacterial activity against Streptococcus pneumoniae OC7452 harboring parC S79Y mutant gene by agar dilution method; format: functional; how it was run: as §3
# Streptococcus pneumoniae [9] = assay: Antibacterial activity against Streptococcus pneumoniae ATCC 49619 by broth microdilution method; format: functional
# How it was run: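 MICs by CLSI M07-A7 broth microdilution in cation-adjusted Mueller-Hinton medium. For S. pneumoniae the medium was supplemented with 5% lysed horse blood. CLSI quality control strains were run alongside as appropriate.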
# Escherichia coli = assay: Antibacterial activity against ciprofloxacin-susceptible, -intermediate Escherichia coli by broth microdilution method; format: functional
# Streptococcus pneumoniae [10] = assay: Antibacterial activity against Streptococcus pneumoniae isolate OC5462 assessed as log reduction in bacterial growth at 2 times MIC measured at 24 hrs by time-kill assay; format: functional; how it was run: as §1
# Staphylococcus aureus [11] = assay: Antibacterial activity against methicillin-resistant Staphylococcus aureus isolate OC12501 assessed as log reduction in bacterial growth at 2 times MIC measured at 24 hrs by time-kill assay; format: functional; how it was run: as §4
# Staphylococcus aureus [12] = assay: Antibacterial activity against methicillin-resistant Staphylococcus aureus isolate OC2838 assessed as log reduction in bacterial growth at 4 times MIC measured at 24 hrs by time-kill assay; format: functional; how it was run: as §4
# [13] = Plasma protein binding in rat infected with gram-positive bacteria; format: ADME, cell-free; conditions: read-out: PPB (converted)
# Streptococcus pneumoniae [14] = assay: Antibacterial activity against Streptococcus pneumoniae isolate OC7189 assessed as log reduction in bacterial growth at 4 times MIC measured at 24 hrs by time-kill assay; format: functional; how it was run: as §1
# Streptococcus pneumoniae [15] = assay: Antibacterial activity against Streptococcus pneumoniae isolate OC7348 assessed as log reduction in bacterial growth at 4 times MIC measured at 24 hrs by time-kill assay; format: functional; how it was run: as §1
# Streptococcus pneumoniae [16] = assay: Antibacterial activity against Streptococcus pneumoniae isolate OC7189 assessed as log reduction in bacterial growth at 2 times MIC measured at 6 hrs by time-kill assay; format: functional; how it was run: as §1
# Streptococcus pneumoniae [17] = assay: Ratio of Gemifloxacin MIC90 to compound MIC90 for ciprofloxacin-resistant Streptococcus pneumoniae; format: functional
# Staphylococcus aureus [18] = assay: Antibacterial activity against methicillin-resistant Staphylococcus aureus isolate OC17042 harboring gyrA S84L/G106D, parC S80F and parE D732N mutant gene assessed as log reduction in bacterial growth at 4 times MIC measured at 24 hrs by time-kill assay; format: functional; how it was run: as §4
# Streptococcus pneumoniae [19] = assay: Ratio of Levofloxacin MIC90 to compound MIC90 for ciprofloxacin-resistant Streptococcus pneumoniae; format: functional
# Streptococcus pneumoniae [20] = assay: Antibacterial activity against Streptococcus pneumoniae isolate OC6585 assessed as log reduction in bacterial growth at 2 times MIC measured at 6 hrs by time-kill assay; format: functional; how it was run: as §1
# Staphylococcus aureus [21] = assay: Antibacterial activity against methicillin-resistant Staphylococcus aureus isolate OC11696 by broth microdilution method; format: functional; how it was run: as §2
# Staphylococcus aureus [22] = assay: Antibacterial activity against methicillin-resistant Staphylococcus aureus isolate OC15425 harboring gyrA S84L and parC S80F mutant gene by agar dilution method; format: functional; how it was run: as §3
# Staphylococcus aureus [23] = assay: Antibacterial activity against methicillin-resistant Staphylococcus aureus isolate OC11521 harboring gyrA S84L/S85P, parC E84G mutant gene assessed as log reduction in bacterial growth at 4 times MIC measured at 24 hrs by time-kill assay; format: functional; how it was run: as §4
# Staphylococcus aureus [24] = assay: Antibacterial activity against methicillin-resistant Staphylococcus aureus isolate OC11223 assessed as log reduction in bacterial growth at 4 times MIC measured at 24 hrs by time-kill assay; format: functional; how it was run: as §4
# Streptococcus pneumoniae [25] = assay: Antibacterial activity against Streptococcus pneumoniae isolate OC7376 assessed as log reduction in bacterial growth at 4 times MIC measured at 6 hrs by time-kill assay; format: functional; how it was run: as §1
# Staphylococcus aureus [26] = assay: Antibacterial activity against methicillin-resistant Staphylococcus aureus isolate OC8530 harboring gyrA S84L and parC I143V mutant gene by broth microdilution method; format: functional
# How it was run: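 CLSI M07-A7 broth microdilution MIC in cation-adjusted Mueller-Hinton medium. For S. pneumoniae the medium was supplemented with 5% lysed horse blood. CLSI quality-control strains were included as appropriate.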
# Streptococcus pneumoniae [27] = assay: Antibacterial activity against Streptococcus pneumoniae isolate OC5462 assessed as log reduction in bacterial growth at 2 times MIC measured at 6 hrs by time-kill assay; format: functional; how it was run: as §1
# Staphylococcus aureus [28] = assay: Antibacterial activity against methicillin-resistant Staphylococcus aureus isolate OC11521 harboring gyrA S84L/S85P, parC E84G mutant gene by broth microdilution method; format: functional; how it was run: as §2
# Providencia stuartii = assay: Ratio of Ciprofloxacin MIC90 to compound MIC90 for Providencia stuartii; format: functional
# Streptococcus pneumoniae [29] = assay: Antibacterial activity against Streptococcus pneumoniae isolate OC7376 by broth microdilution method; format: functional; how it was run: as §2
# Streptococcus pneumoniae [30] = assay: Antibacterial activity against Streptococcus pneumoniae isolate OC6790 assessed as log reduction in bacterial growth at 2 times MIC measured at 6 hrs by time-kill assay; format: functional; how it was run: as §1
# Staphylococcus aureus [31] = assay: Antibacterial activity against methicillin-resistant Staphylococcus aureus isolate OC11521 harboring gyrA S84L/S85P, parC E84G mutant gene assessed as log reduction in bacterial growth at 2 times MIC measured at 24 hrs by time-kill assay; format: functional; how it was run: as §4
smiles,measurement,setting,value
COc1c(N2CCC/C(=C(\F)CN)C2)c(F)cc2c(=O)c(C(=O)O)cn(C3CC3)c12 [ACORAFLOXACIN],deltalog10CFU/ml,Streptococcus pneumoniae [1],7.1
same,MIC,Streptococcus pneumoniae [2],0.06 µg/mL
same,MIC50,Staphylococcus aureus [3],0.015 µg/mL
same,MIC90,Staphylococcus aureus [3],0.015 µg/mL
same,MIC,Staphylococcus aureus [4],0.12 µg/mL
same,MIC,Staphylococcus aureus [5],0.25 µg/mL
same,deltalog10CFU/ml,Staphylococcus aureus [6],4.1
same,deltalog10CFU/ml,Staphylococcus aureus [7],6.3
same,MIC,Streptococcus pneumoniae [8],0.015 µg/mL
same,MIC50,Streptococcus pneumoniae [9],0.015 µg/mL
same,MIC90,Streptococcus pneumoniae [9],0.12 µg/mL
same,MIC50,Escherichia coli,0.06 µg/mL
same,MIC90,Escherichia coli,0.25 µg/mL
same,deltalog10CFU/ml,Streptococcus pneumoniae [10],3.3
same,deltalog10CFU/ml,Staphylococcus aureus [11],6.2
same,deltalog10CFU/ml,Staphylococcus aureus [12],4.5
same,fraction unbound,[13],0.44
same,deltalog10CFU/ml,Streptococcus pneumoniae [14],7.2
same,deltalog10CFU/ml,Streptococcus pneumoniae [15],6.5
same,deltalog10CFU/ml,Streptococcus pneumoniae [16],4
same,Ratio,Streptococcus pneumoniae [17],9
same,deltalog10CFU/ml,Staphylococcus aureus [18],3.5
same,Ratio,Streptococcus pneumoniae [19],9
same,deltalog10CFU/ml,Streptococcus pneumoniae [20],3.9
same,MIC,Staphylococcus aureus [21],0.06 µg/mL
same,MIC,Staphylococcus aureus [22],0.12 µg/mL
same,deltalog10CFU/ml,Staphylococcus aureus [23],2.3
same,deltalog10CFU/ml,Staphylococcus aureus [24],3.9
same,deltalog10CFU/ml,Streptococcus pneumoniae [25],5.3
same,MIC,Staphylococcus aureus [26],0.25 µg/mL
same,deltalog10CFU/ml,Streptococcus pneumoniae [27],3.2
same,MIC,Staphylococcus aureus [28],1 µg/mL
same,Ratio,Providencia stuartii,16
same,MIC,Streptococcus pneumoniae [29],0.12 µg/mL
same,deltalog10CFU/ml,Streptococcus pneumoniae [30],3.6
same,deltalog10CFU/ml,Staphylococcus aureus [31],2.3
